Bioassay records (PubChem)
E coli WT exp = growth inhibitors of E. coli BW25113 wild type | 98,000 tested, 0.15% active | OD600 absorbance | growth inhibition, % at 100 µM | AID 710;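 active = growth inhibition above about 50% at one test dose, limit read from the data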;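 also: growth measured after 20 h incubation at 37 °C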
PostGolgi ctrl = yeast control strain growth, post-Golgi counter-screen | 98,000 tested, 5% active | efflux-deficient yeast background strain, growth absorbance A615, 16 h | inhibition, % at 10 µM
HePTP inhibitor = human HePTP phosphatase inhibition. P35236. recombinant HePTP phosphatase activity, OD absorbance. inhibition, % at 20 µM. 110,000 tested, 0.64% active. AID 521; in the data active = inhibition above about 50%;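 also: plate controls were vehicle for no effect and reference inhibitor for full effect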
PostGolgi yeast = growth inhibition of a yeast mutant, post-Golgi transport screen; post-Golgi transport phenotypic cell assay; inhibition, % at 10 µM; 98,000 tested, 0.9% active;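 also: yeast cells grown in 1536-well plates; yeast grown about 18 h at 30C before absorbance read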
PLAP act = activates human placental alkaline phosphatase; activation fold at 20 µM; purified PLAP enzyme, luminescent substrate read-out; stronger effect = higher value; 96,000 tested, 1.2% active; AID 696; in the data active = activation fold above about 2
Target sequence (P05187 whole entry, looked up): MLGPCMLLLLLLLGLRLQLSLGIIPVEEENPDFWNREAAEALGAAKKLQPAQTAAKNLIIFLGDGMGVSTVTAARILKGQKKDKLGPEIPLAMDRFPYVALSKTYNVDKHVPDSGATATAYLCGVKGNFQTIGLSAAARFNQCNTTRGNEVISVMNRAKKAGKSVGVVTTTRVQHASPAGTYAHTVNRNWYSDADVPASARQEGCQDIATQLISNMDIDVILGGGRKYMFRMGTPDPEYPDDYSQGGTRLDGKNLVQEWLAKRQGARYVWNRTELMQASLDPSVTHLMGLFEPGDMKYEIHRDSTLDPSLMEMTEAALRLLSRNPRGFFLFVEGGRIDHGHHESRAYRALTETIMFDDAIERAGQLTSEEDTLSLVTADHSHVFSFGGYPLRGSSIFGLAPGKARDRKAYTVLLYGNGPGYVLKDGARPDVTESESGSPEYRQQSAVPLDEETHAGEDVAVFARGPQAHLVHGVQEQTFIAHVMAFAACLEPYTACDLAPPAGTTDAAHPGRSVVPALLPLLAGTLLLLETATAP
tolC growth inh = growth inhibitors of E. coli BW25113 tolC mutant; OD615; growth inhibition, % at 10 µM (by protocol); 65,000 tested, 2.2% active;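 active = growth inhibition at or above a cutoff equal to the mean over every tested compound plus 3 SD, cut at about 60% in these data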;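 also: growth measured after 20 h incubation at 37 °C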
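Test system: E. coli BW25113 ΔtolC::kan bacteria | Medium: Kanamycin-containing LB broth (50 µg/mL) | Dosing: One dose of 10 µM final | Times: 20 h incubation with compound, 37 °C | Detection: Optical density read at 615 nm | Read-out basis: Percent growth inhibition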
Numbers without * were called inactive; nt = no result shown; ! = repeats disagree. An excerpt weighted towards active compounds, which were near 5.4% of everything screened. Rule as the data show it, unless noted: active = inhibition above about 30%; inactive = the rest.

SMILES | E coli WT exp | PostGolgi ctrl | HePTP inhibitor | PostGolgi yeast | PLAP act | tolC growth inh
O=C(CN(Cc1ccc(F)cc1)C(=O)c1ccco1)NCc1ccc(F)cc1 | -1 | 6 | 13 | 12 | 0.9 | -2
COc1ccc(S(=O)(=O)N(CC(=O)Nc2ccccc2C(F)(F)F)Cc2ccccc2)cc1OC | nt | nt | 4 | nt | nt | nt
CC(C)OC(=O)CSc1nnc(-c2cccnc2)n1N | 4 | 6 | 6 | -2 | 0.9 | -7
COc1ccc2nc(NC(=O)C(NS(=O)(=O)c3cccs3)C(C)C)sc2c1 (stereo not drawn) | -9 | 2 | 14 | -7 | 2.2* | 16
O=C(c1ccco1)c1cn[nH]c1-c1ccc(Cl)cc1O | 6 | 1 | -1 | 22 | 2.9* | 2
Cc1csc(NC(=O)c2nc(-c3ccccc3)n(-c3ccccc3)n2)n1 | -6 | 8 | 8 | 38* | 2.8* | 1
CCn1c(-c2cc3c(C(F)(F)F)nn(C)c3s2)n[nH]c1=S | -5 | 41* | nt | 4 | 0.9 | nt
O=C(CSc1ccc(Cl)cc1)N1CCN(c2ccc(Cl)cc2[N+](=O)[O-])CC1 | -14 | 72* | nt | 2 | 1 | nt
O=C(c1cnn2c(C(F)F)cc(C3CC3)nc12)N1CCc2ccccc2C1 | 7 | 8 | 4 | -2 | 1.2 | 38
CCC(C)n1cnc2c(c1=O)c1nc3ccccc3nc1n2Cc1ccc(OC)cc1 (stereo not drawn) | -11 | 36* | nt | -5 | 1.1 | nt
Cc1cc(C)n(-c2nc3ccccc3nc2N2CCCC2)n1 | -1 | 9 | nt | -4 | 0.9 | nt
CC1(C(=O)c2ccccc2)C2c3c(ccc4ccccc34)OC(=O)C21C(=O)N1CCOCC1 (stereo not drawn) | -4 | 46* | nt | 6 | 1.5 | nt
CCOC(=O)CCC(=O)Nc1ccc(S(=O)(=O)N2CCCC2)cc1 | 3 | 6 | -1 | 0 | 1 | 0
N#CC(C(=O)CCN1C(=O)C2CC=CCC2C1=O)c1nc2ccccc2[nH]1 (stereo not drawn) | 6 | 13 | 13 | -2 | 1 | -5
O=C(c1ccc(F)cc1)N1CCN(c2ccc(Cl)cc2[N+](=O)[O-])CC1 | nt | nt | -1 | nt | nt | nt
N#CC(C#N)=C/C(C#N)=C(/N)N1CCN(c2ccc(Cl)cc2)CC1 | -6 | 31* | nt | 47* | 1 | nt
O=C(Nc1c(C(=O)N2CCCC2)cnn1-c1ccccc1)c1ccc(Br)cc1 | nt | nt | -8 | nt | nt | nt
Cc1ccc(SCCC(=O)NCCSCc2ccccc2C)cc1 | -15 | 54* | nt | 7 | 1 | nt
N#Cc1nc(-c2ccc(Cl)cc2)oc1NCCc1ccccn1 | -13 | 6 | 23 | -2 | 1 | -1
Nc1cccc(C(=O)O)c1 | nt | nt | 2 | nt | nt | 1
Cc1ccc2[nH]c(=O)c(CN(CCN3CCOCC3)C(=O)Nc3ccccc3F)cc2c1 | -5 | 46* | -6 | 0 | nt | -8
CC(C)(C)S(=O)(=O)c1cnc2c(-c3ccc(F)cc3)cnn2c1N | -5 | -5 | nt | -4 | 1 | nt
COC(=O)c1cc(NC(=O)C2CC2)cc(C(=O)OC)c1 | -1 | 2 | 13 | 14 | 1 | -3
c1ccc(-c2ccccn2)nc1 | nt | nt | nt | nt | nt | -1
CCN(CC)CCCNc1nc2cc(OC)c(OC)cc2c2nc(-c3ccccc3)nn12 | 3 | -1 | nt | 6 | 2* | nt
SMILES | E coli WT exp | PostGolgi ctrl | HePTP inhibitor | PostGolgi yeast | PLAP act | tolC growth inh
O=S1(=O)CC(O)C(N2CCC(c3ccccc3)CC2)C1 (stereo not drawn) | 7 | 45* | 5 | 5 | 1 | -9
CC1CCCCN1S(=O)(=O)c1ccc(C(=O)Nc2nnc(-c3ccccc3Cl)o2)cc1 (stereo not drawn) | 4 | 2 | -4 | 5 | 1.6 | 100*
c1ccc(-c2n[nH]c(-c3ccccn3)n2)cc1 | 8 | 7 | nt | 8 | 2.2* | nt
O=S(=O)(Nc1nc2ccccc2nc1NCc1ccco1)c1cccs1 | 4 | -1 | 5 | -13 | 1.2 | 81*
Cc1cc(NCCCn2ccnc2)n2ncc(-c3ccccc3)c2n1 | 11 | 38* | 7 | 19 | 2.3* | 23
Cc1ccc2c(c1)NC(=O)C(CC(=O)NCCCN1CCN(c3cc(Cl)ccc3C)CC1)O2 (stereo not drawn) | 12 | 5 | -3 | -1 | 1.6 | 71*
CCCCc1ccc(-c2csc(/C(C#N)=C/c3ccc(O)c(OC)c3)n2)cc1 | nt | nt | -14 | nt | nt | nt
O=C(COc1ccc(Cl)cc1Cl)NC(=S)N1CCCc2ccccc21 | 1 | -3 | nt | 0 | 1.4 | nt
COc1ccccc1NC(=O)C(=O)NNC(=O)c1cccc(Cl)c1 | nt | nt | 5 | nt | nt | nt
c1cc(CSc2nc3ccccc3o2)nc(CSc2nc3ccccc3o2)c1 | nt | nt | 3 | nt | nt | nt
Clc1ccccc1CN(Cc1ccccc1)c1ncnc2nc[nH]c12 | -2 | 52* | 12 | -8 | 1.7 | 23
COc1ccc(CNc2nc3c(c(=O)n(Cc4ccc(F)cc4)c(=O)n3C)n2C)cc1 | 10 | 20 | 7 | -5 | 0.9 | 71*
COc1ccccc1-c1c(C)nn2c(N3CCCCCC3)cc(C)nc12 | -1 | 31* | -2 | -7 | 1.4 | 60
N#CC(C#N)=C1C(Cl)=C(Cl)c2ccccc21 | nt | nt | 12 | nt | nt | nt
O=C(O)CCc1nnc2n(Cc3ccc(F)cc3)c(=O)c3ccccc3n12 | -13 | -4 | 8 | 44* | 0.9 | -22
COc1ccccc1N1CCN(C(=O)CN(Cc2ccccc2)S(C)(=O)=O)CC1 | 3 | 11 | 10 | 35* | 1.5 | 17
CC(=O)c1c(C(C)=O)c(C)n(NC(=O)c2ccc(Cl)cc2)c1C | -1 | 23 | nt | 31* | 1.2 | nt
COc1ccc(N(CC(=O)NCc2cccnc2)S(=O)(=O)c2c(C)nn(C)c2C)cc1 | 0 | 37* | -6 | -4 | 1.1 | -18
CC(C)(C)n1nc(-c2ccc(Cl)cc2)c2c(N)ncnc21 | -4 | 65* | nt | 1 | 0.8 | nt
C=CCc1cccc2cc(C(=O)N3CCN(C/C=C/c4ccccc4)CC3)c(=O)oc12 | nt | nt | 4 | nt | nt | nt
Cc1ccc(NC(=O)CN2CCCCCC2)c(Br)c1 | 11 | 12 | -3 | 1 | 1 | 7
CNC(=O)CN(c1ccc(OC)cc1)S(=O)(=O)c1ccc(C)cc1 | nt | nt | -13 | nt | nt | nt
COc1ccc(OC)c(NC(=S)NC(NC(=O)c2ccccc2Cl)C(Cl)(Cl)Cl)c1 (stereo not drawn) | nt | nt | 104* | nt | nt | nt
O=C(CCl)Nc1ccccc1Sc1ccc(Cl)cc1 | 3 | 13 | nt | -6 | 1.1 | nt
O=C(Nc1ccc2c(c1)OCCO2)c1cc2sccc2n1Cc1ccccc1 | -23 | 0 | nt | -2 | 0.9 | nt
SMILES | E coli WT exp | PostGolgi ctrl | HePTP inhibitor | PostGolgi yeast | PLAP act | tolC growth inh
CC1(C)CC(NC(=O)c2cccc([N+](=O)[O-])c2)CC(C)(C)N1 | nt | nt | 11 | nt | nt | nt
COc1ccc(C)cc1-n1nnnc1SCc1nc2ccccc2s1 | -25 | 35* | 8 | -2 | 1 | 60
CCCOC(=O)c1ccc(Oc2c(-c3ccc(OCC)cc3O)n[nH]c2C)cc1 | 13 | 11 | 2 | -6 | 2.2* | 26
Cn1cnc2c1c(=O)n(Cc1cccc(Br)c1)c(=O)n2C | 4 | 10 | 8 | 3 | 1.1 | 2
Clc1ccccc1CSc1cc2c(nn1)-c1ccccc1CC2 | -21 | 0 | nt | 1 | 1 | nt
CCn1c(-c2cc3ccccc3cc2O)n[nH]c1=S | -2 | 20 | nt | 1 | 2.9* | nt
